# Measurements published in ChEMBL document CHEMBL1649498, “Pharmacological exploitation of an off-target antibacterial effect of the cyclooxygenase-2 inhibitor celecoxib against Francisella tularensis” (Antimicrob Agents Chemother, 2009).
# The source made the active and inactive calls. The calls are words filed in the database; no cut-off is given here.
# Experiments:
# Francisella novicida [1] = assay: Antibacterial activity against Francisella novicida infected in mouse RAW264.7 cells at 64 ug/ml after 24 hrs by broth microdilution method; type: functional, cell-based; conditions: Francisella tularensis subsp. novicida
# Procedure, shortened: (§1)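 F. novicida U112 grown overnight on chocolate agar, suspended in PBS and diluted to 5 × 10⁵ CFU/ml in TSB with 0.025% iron(III) pyrophosphate and 0.1% cysteine HCl. CLSI broth microdilution in triplicate, 1 to 64 μg/ml, 37°C for 24 h. MIC was the lowest concentration with no visible growth.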
# Francisella tularensis [2] = assay: Antibacterial activity against Francisella tularensis LVS infected in mouse RAW264.7 cells at 64 ug/ml after 48 hrs by broth microdilution method; type: functional, cell-based
# Francisella novicida [3] = assay: Antibacterial activity against Francisella novicida infected in mouse RAW264.7 cells after 24 hrs by broth microdilution method; type: functional, Francisella tularensis subsp. novicida; conditions: Francisella tularensis; procedure, shortened: as §1
# Francisella tularensis [4] = assay: Antibacterial activity against Francisella tularensis LVS infected in mouse RAW264.7 cells after 48 hrs by broth microdilution method; type: functional
# RAW264.7 = assay: Cytotoxicity against mouse RAW264.7 cells after 8 hrs by MTT assay; type: cell-based; conditions: RAW264.7, 8 h
# Procedure, shortened: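 RAW 264.7 cells at 2.5 × 10⁴/well, at least 6 wells per group, left overnight. Treated in 5% FBS DMEM with agents in DMSO (0.1% final) for 8 h. Then 0.5 mg/ml MTT for 1 h at 37°C, dye dissolved in DMSO, A570 read. Viability taken as % of vehicle control; IC50 from the dose-response.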
# [5] = Selectivity index, ratio of IC50 for mouse RAW264.7 cells to MIC for Francisella novicida; type: functional
# Salmonella typhimurium = assay: Antibacterial activity against Salmonella enterica serovar Typhimurium ATCC 14028 infected in mouse RAW264.7 cells at 64 ug/ml after 24 to 48 hrs by broth microdilution method; type: functional, organism-based; conditions: Salmonella enterica subsp. enterica serovar Typhimurium
# Escherichia coli = assay: Antibacterial activity against Escherichia coli ATCC 25922 infected in mouse RAW264.7 cells at 64 ug/ml after 24 to 48 hrs by broth microdilution method; type: functional, organism-based
# Francisella tularensis [6] = assay: Antibacterial activity against Francisella tularensis SchuS4 infected in mouse RAW264.7 cells at 64 ug/ml after 24 hrs by broth microdilution method; type: functional, cell-based
# Francisella tularensis [7] = assay: Antibacterial activity against Francisella tularensis SchuS4 infected in mouse RAW264.7 cells after 24 hrs by broth microdilution method; type: functional; conditions: SchuS4, 24 h
# Francisella novicida [8] = assay: Antibacterial activity against Francisella novicida infected in mouse RAW264.7 cells at 64 ug/ml after 24 hrs by broth microdilution method in presence of 10% human serum albumin; type: functional, cell-based; conditions: Francisella tularensis subsp. novicida
# Francisella novicida [9] = assay: Antibacterial activity against Francisella novicida infected in mouse RAW264.7 cells at 64 ug/ml after 24 hrs by broth microdilution method in presence of 50% human serum albumin; type: functional, cell-based; conditions: Francisella tularensis subsp. novicida
# Francisella novicida [10] = assay: Antibacterial activity against Francisella novicida infected in mouse RAW264.7 cells at 64 ug/ml after 24 hrs by broth microdilution method in presence of 80% human serum albumin; type: functional, cell-based; conditions: Francisella tularensis subsp. novicida
# Francisella novicida [11] = assay: Antibacterial activity against Francisella novicida infected in mouse RAW264.7 cells at 64 ug/ml after 24 hrs by broth microdilution method in presence of 80% fetal bovine serum; type: functional, cell-based; conditions: Francisella tularensis subsp. novicida
# Procedure, shortened: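 Broth contained 0, 10, 50 or 80% human AB serum (not albumin) or FBS to probe protein binding. NE means no effect at 64 μg/ml.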
# Francisella tularensis [12] = assay: Antibacterial activity against Francisella tularensis SchuS4 infected in human THP1 cells at 4 ug/ml after 24 hrs by broth microdilution method; type: functional, cell-based; conditions: THP-1
SMILES,Activity (Francisella novicida [1]),Activity (Francisella tularensis [2]),MIC (Francisella novicida [3]) [µg/mL],MIC (Francisella tularensis [4]) [µg/mL],further results
CCCCc1ccc(-c2ccc(-c3cc(C(F)(F)F)nn3-c3ccc(C(N)=O)cc3)cc2)cc1,inactive,inactive,–,–,–
FC(F)(F)c1cc(-c2ccc3ccc4ccccc4c3c2)n(-c2ccccc2)n1,inactive,inactive,–,–,–
Cc1cc(C)cc(-c2ccc(-c3cc(C(F)(F)F)nn3-c3ccc(C(N)=O)cc3)cc2)c1,inactive,inactive,–,–,–
CS(=O)(=O)c1ccc(-n2nc(C(F)(F)F)cc2-c2ccc(F)cc2)cc1,inactive,inactive,–,–,–
Cc1ccc(-c2ccc(-c3cc(C(F)(F)F)nn3-c3ccc(C(N)=O)cc3)cc2)cc1,–,–,8,8,–
Nc1ccc(-n2nc(C(F)(F)F)cc2-c2ccc(-c3cc(Cl)c(Cl)cc3Cl)cc2)cc1,inactive,–,–,4,–
NC(=O)c1ccc(-n2nc(C(F)(F)F)cc2-c2ccc(-c3ccccc3)cc2)cc1,–,–,16,8,–
NS(=O)(=O)c1ccc(-n2nc(C(F)(F)F)cc2-c2ccc(-c3cc(Cl)c(Cl)cc3Cl)cc2)cc1,–,–,2,1,IC50 (RAW264.7): 2.4 µg/mL; Ratio [5]: 1.2
NC(=O)c1ccc(-n2nc(C(F)(F)F)cc2-c2ccc(-c3cc(Cl)cc(Cl)c3)cc2)cc1,–,–,16,4,–
NC(=O)c1ccc(-n2nc(C(F)(F)F)cc2-c2c3ccccc3cc3ccccc23)cc1,–,–,16,16,–
CCCCc1ccc(-c2cc(C(F)(F)F)nn2-c2ccc(C(N)=O)cc2)cc1,–,–,16,8,–
Cc1ccc(-c2ccc(-c3cc(C(F)(F)F)nn3-c3ccc(S(C)(=O)=O)cc3)cc2)cc1,inactive,inactive,–,–,–
Nc1ccc(-n2nc(C(F)(F)F)cc2-c2ccc(-c3ccccc3)cc2)cc1,–,–,4,4,IC50 (RAW264.7): 15 µg/mL; Ratio [5]: 3.8
NS(=O)(=O)c1ccc(-n2nc(C(F)(F)F)cc2-c2cccc3ccccc23)cc1,–,–,16,8,–
CS(=O)(=O)c1ccc(C2=C(c3ccccc3)C(=O)OC2)cc1 [ROFECOXIB],inactive,inactive,–,–,Activity (Salmonella typhimurium): inactive; Activity (Escherichia coli): inactive; Activity (Francisella tularensis [6]): inactive
CC(C)(C)c1ccc(-c2ccc(-c3cc(C(F)(F)F)nn3-c3ccc(C(N)=O)cc3)cc2)cc1,inactive,inactive,–,–,–
Nc1ccc(-n2nc(C(F)(F)F)cc2-c2ccc(-c3ccc(Br)cc3)cc2)cc1,–,–,4,4,Activity (Francisella tularensis [6]): Active; IC50 (RAW264.7): 46 µg/mL; Ratio [5]: 11.5
NS(=O)(=O)c1ccc(-n2nc(C(F)(F)F)cc2-c2ccc(-c3ccc(Cl)cc3)cc2)cc1,–,–,4,4,IC50 (RAW264.7): 4.8 µg/mL; Ratio [5]: 1.2
NC(=O)c1ccc(-n2nc(C(F)(F)F)cc2-c2ccc(-c3ccc(C(F)(F)F)cc3)cc2)cc1,inactive,inactive,–,–,–
Cc1ccc(-c2cc(C(F)(F)F)nn2-c2ccc(S(N)(=O)=O)cc2)cc1 [CELECOXIB],–,–,32,16,MIC (Francisella tularensis [7]): 16 µg/mL; Activity (Salmonella typhimurium): inactive; Activity (Escherichia coli): inactive; IC50 (RAW264.7): 17 µg/mL; Ratio [5]: 0.5; Activity (Francisella novicida [8]): inactive; Activity (Francisella novicida [9]): inactive; Activity (Francisella novicida [10]): inactive; Activity (Francisella novicida [11]): inactive; Activity (Francisella tularensis [12]): inactive
Nc1ccc(-n2nc(C(F)(F)F)cc2-c2cccc3ccccc23)cc1,–,–,16,8,–
NC(=O)c1ccc(-n2nc(C(F)(F)F)cc2-c2ccc(-c3ccc(Cl)cc3)cc2)cc1,–,–,4,2,IC50 (RAW264.7): 9 µg/mL; Ratio [5]: 2.3
COc1ccc2cc(-c3cc(C(F)(F)F)nn3-c3ccc(N)cc3)ccc2c1,–,–,16,16,–
